Active and inactive are the calls of the source. The calls are words filed in the database; no cut-off is given here.

The first assay concerns Cystic fibrosis transmembrane conductance regulator (Homo sapiens), P13569 [R347P]. Briefly: Potentiation of CFTR R347P mutant (unknown origin) expressed in rat FRT cells assessed as effect on VX-770-stimulated chloride current in presence of forskolin by short circuit method. It is filed as cell-based.
Sequence of Cystic fibrosis transmembrane conductance regulator (Homo sapiens), P13569 [R347P] (P13569 whole entry R347P): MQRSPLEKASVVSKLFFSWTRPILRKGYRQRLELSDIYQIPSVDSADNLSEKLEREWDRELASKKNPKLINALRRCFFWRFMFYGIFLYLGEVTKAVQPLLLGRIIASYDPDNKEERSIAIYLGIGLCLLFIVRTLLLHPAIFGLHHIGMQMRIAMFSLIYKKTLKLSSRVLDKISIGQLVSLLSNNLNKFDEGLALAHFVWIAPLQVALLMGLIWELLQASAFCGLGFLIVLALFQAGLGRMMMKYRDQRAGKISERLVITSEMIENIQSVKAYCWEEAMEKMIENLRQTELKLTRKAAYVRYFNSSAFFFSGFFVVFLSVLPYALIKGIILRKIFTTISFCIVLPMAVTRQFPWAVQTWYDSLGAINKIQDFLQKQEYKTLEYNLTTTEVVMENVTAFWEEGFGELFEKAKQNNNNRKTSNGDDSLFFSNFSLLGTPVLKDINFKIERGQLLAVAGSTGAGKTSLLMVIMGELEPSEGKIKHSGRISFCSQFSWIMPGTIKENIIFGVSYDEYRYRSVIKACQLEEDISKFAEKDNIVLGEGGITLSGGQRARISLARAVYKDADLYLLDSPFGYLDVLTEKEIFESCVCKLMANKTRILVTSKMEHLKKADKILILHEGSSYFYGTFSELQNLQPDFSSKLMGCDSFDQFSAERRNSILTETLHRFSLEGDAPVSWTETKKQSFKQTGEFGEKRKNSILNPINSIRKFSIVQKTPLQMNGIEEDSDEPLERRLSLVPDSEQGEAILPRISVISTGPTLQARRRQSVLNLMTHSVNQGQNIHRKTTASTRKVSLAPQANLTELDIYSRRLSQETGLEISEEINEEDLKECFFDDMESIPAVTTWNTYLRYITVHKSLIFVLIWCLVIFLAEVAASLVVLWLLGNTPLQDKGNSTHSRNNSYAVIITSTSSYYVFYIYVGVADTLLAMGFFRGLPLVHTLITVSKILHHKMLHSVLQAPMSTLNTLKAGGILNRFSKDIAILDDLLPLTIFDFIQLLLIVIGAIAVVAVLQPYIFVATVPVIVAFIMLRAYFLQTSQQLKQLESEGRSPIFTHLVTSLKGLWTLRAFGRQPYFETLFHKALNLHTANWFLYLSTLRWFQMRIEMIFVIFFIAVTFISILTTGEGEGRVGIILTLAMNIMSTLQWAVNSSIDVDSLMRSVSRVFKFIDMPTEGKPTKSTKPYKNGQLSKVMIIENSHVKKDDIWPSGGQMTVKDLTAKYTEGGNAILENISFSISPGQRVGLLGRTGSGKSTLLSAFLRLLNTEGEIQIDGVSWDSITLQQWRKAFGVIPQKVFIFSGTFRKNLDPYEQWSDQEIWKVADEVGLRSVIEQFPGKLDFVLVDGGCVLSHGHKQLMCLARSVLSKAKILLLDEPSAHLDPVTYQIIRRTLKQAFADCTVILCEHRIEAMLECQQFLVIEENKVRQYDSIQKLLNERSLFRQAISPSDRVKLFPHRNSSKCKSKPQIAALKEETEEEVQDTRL
Settings: not given
The essentials:
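R347P-CFTR FRT cells, corrected with 3 μM VX-661 for 18–24 h. Short-circuit current at 37 °C in HCO3-buffered solutions with a chloride gradient. Basolateral membrane permeabilized with 250 μg/ml amphotericin B. Sequential additions: 20 μM forskolin, 5 μM VX-770, 20 μM test compound, then 10 μM CFTRinh-172.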
As to `COc1ccc2[nH]c3c(c2c1)CCNC31CCN(Cc2cc(F)c(F)cc2F)CC1`, the outcome was inactive.

The subject of another assay is 16HBE14o-. The experiment in a line: Potentiation of CFTR I1234del mutant (unknown origin) expressed in human 16HBE14o- cells assessed as increase in VX-770-stimulated chloride current in presence of forskolin by short circuit method. It is filed as cell-based. As to conditions: filed as activator. The method, boiled down:
(§1)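 Gene-edited 16HBE14o- cells grown on permeable supports; short-circuit current at 37 °C with a chloride gradient in Hepes-buffered solutions. Sequential additions: 20 μM forskolin, 5 μM VX-770, 10 μM test compound, then 10 μM CFTRinh-172. Change in current (ΔIsc) reported as mean ± S.E.M., n = 3.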
`COc1ccc2[nH]c3c(c2c1)CCNC31CCN(Cc2cc(F)c(F)cc2F)CC1`: the outcome was Active.

Another assay concerns Cystic fibrosis transmembrane conductance regulator (Homo sapiens), P13569 [N1303K]. The experiment in a line: Potentiation of CFTR N1303K mutant (unknown origin) expressed in human 16HBE14o- cells assessed as increase in VX-770-stimulated chloride current in presence of forskolin by short circuit method. It is filed as cell-based. As to conditions: filed as activator. The method, boiled down: as §1
Sequence of Cystic fibrosis transmembrane conductance regulator (Homo sapiens), P13569 [N1303K] (P13569 whole entry N1303K): as the sequence (P13569 whole entry R347P) above, with P347R, N1303K counted along it
On to `COc1ccc2[nH]c3c(c2c1)CCNC31CCN(Cc2cc(F)c(F)cc2F)CC1`, for which the result was Active.

The next assay has the same test system. Briefly: (§2) Potentiation of CFTR N1303K mutant (unknown origin) expressed in rat FRT cells assessed as increase in VX-770-stimulated chloride current in presence of forskolin by short circuit method. It is filed as cell-based.
Settings: not given
The essentials: (§3)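 FRT cells stably expressing the mutant CFTR, corrected with 3 μM VX-661 for 18–24 hours, then grown on permeable supports. Short-circuit current at 37 °C in HCO3-buffered solutions with a chloride gradient. Basolateral membrane permeabilized with 250 μg/ml amphotericin B. Additions: 20 μM forskolin, 5 μM VX-770, test compound at a range of concentrations, then 10 μM CFTRinh-172. Concentration dependence n=3, mean ± S.E.M.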
`COc1ccc2[nH]c3c(c2c1)CCNC31CCCN(Cc2ccc(F)cc2F)C1` (configuration not stated): the outcome was inactive.
Consider `COc1ccc2[nH]c3c(c2c1)CCNC31CCN(Cc2ccc(C(C)(C)C)cc2)CC1`, for which the outcome was inactive.
Turning to `COc1ccc2[nH]c3c(c2c1)CCNC31CCN(Cc2ccc(F)cc2F)C1` (configuration not stated), the outcome was inactive.
Regarding `COc1ccc2c(c1)c1c(n2C)C2(CCN(Cc3ccc(F)cc3F)CC2)NCC1`, the result was inactive.
The same measure, in the same setting: the entry for `COc1ccc2[nH]cc(CCNC3CCN(Cc4ccccc4)CC3)c2c1` is “inactive”; for `COc1ccc2[nH]c3c(c2c1)CCN[C@@]31CCN2Cc3ccccc3C[C@H]2C1` (racemic) it is “inactive”.
On the same count and under the same terms, the entry for `COc1ccc2[nH]c3c(c2c1)CCNC31CCNCC1` is “inactive”.

The target in a further assay is Cystic fibrosis transmembrane conductance regulator (Homo sapiens, UniProt P13569, N1303K). Described as §2. It is filed as cell-based.
Sequence of Cystic fibrosis transmembrane conductance regulator (P13569 whole entry N1303K): as the sequence (P13569 whole entry R347P) above, with P347R, N1303K counted along it
Settings: not given
The method, boiled down:
as §3
In the case of `COc1ccc2[nH]c3c(c2c1)CCNC31CCN(Cc2ccc([N+](=O)[O-])cc2F)CC1`, the EC50 (in general, the concentration needed to bring the measured effect to its halfway point) stood at 5.9 µM.
As to `COc1ccc2[nH]c3c(c2c1)CCNC31CCN(Cc2ccc(F)cc2F)CC1`, the EC50 is 2 µM.
In the case of `COc1ccc2[nH]c3c(c2c1)CCNC31CCN(Cc2ccc(Br)c(F)c2)CC1`, the EC50 turned out to be 1.8 µM.
For `COc1ccc2[nH]c3c(c2c1)CCNC31CCN(Cc2cc(Cl)ccc2[N+](=O)[O-])CC1`, the EC50 amounted to 7.1 µM.
For the compound `COc1ccc2[nH]c3c(c2c1)CCNC31CCN(Cc2ccccc2Cl)CC1`, the EC50 came to 2.2 µM.
`COc1ccc2[nH]c3c(c2c1)CCNC31CCN(Cc2cc(F)cc(F)c2)CC1`: the EC50 amounted to 11.1 µM.
Still for that read-out and setting: the figure for `COc1ccc2[nH]c3c(c2c1)CCNC31CCN(Cc2cc(F)ccc2F)CC1` is 11.1 µM; for `COc1ccc2[nH]c3c(c2c1)CCNC31CCN(Cc2ccc(Cl)cc2Cl)CC1` it is 1.8 µM.
Consider `COc1ccc2[nH]c3c(c2c1)CCNC31CCN(Cc2cccc(F)c2F)CC1`, for which the EC50 was 13.6 µM.
The same measure, in the same setting: for `COc1ccc2[nH]c3c(c2c1)CCNC31CCN(Cc2ccc(F)c(F)c2)CC1` the value was 11 µM; for `COc1ccc2[nH]c3c(c2c1)CCNC31CCN(Cc2cc(F)cc(Cl)c2)CC1`, 2.5 µM.
As to `COc1ccc2[nH]c3c(c2c1)CCNC31CCCN(Cc2ccc(F)cc2F)CC1` (configuration not stated), the EC50 is 20 µM.
As for `COc1ccc2[nH]c3c(c2c1)CCNC31CCN(Cc2c(F)ccc(Cl)c2F)CC1`, the EC50 stood at 4.5 µM.
`COc1ccc2[nH]c3c(c2c1)CCNC31CCN(C(C)c2ccccc2)CC1` (configuration not stated): the EC50 was 20 µM.
For the compound `COc1ccc2[nH]c3c(c2c1)CCNC31CCN(Cc2ccco2)CC1`, the EC50 is 16.4 µM.
As to `COc1ccc2[nH]c3c(c2c1)CCNC31CCN(Cc2ccccc2)CC1`, the EC50 was 12.6 µM.
As to `COc1ccc2[nH]c3c(c2c1)CCNC31CCN(Cc2ccccn2)CC1`, the concentration giving a half-maximal response (EC50) stood at 11.5 µM.
For the compound `Fc1ccc(CN2CCC3(CC2)NCCc2c3[nH]c3ccccc23)c(F)c1`, the half-maximal effective concentration (EC50) came to 8.2 µM.
For `COc1ccc2[nH]c3c(c2c1)CCNC31CCN(Cc2cccnc2)CC1`, the EC50 worked out at 17 µM.
With `COc1ccc2[nH]c3c(c2c1)CCNC31CCN(Cc2ccc(Br)cc2F)CC1`, the EC50 is 1.6 µM.
For the compound `Fc1ccc(CN2CCC3(CC2)NCCc2c3[nH]c3ccc(Br)cc23)c(F)c1`, the EC50 turned out to be 21 µM.

Tested on in the next assay: not listed separately
The experiment in a line: Potentiation of CFTR I1234del mutant (unknown origin) expressed in rat FRT cells assessed as increase in VX-770-stimulated chloride current in presence of forskolin by short circuit method. It is filed as cell-based. The following applies: Homo sapiens. The essentials: as §3
As to `COc1ccc2[nH]c3c(c2c1)CCNC31CCN(Cc2cc(F)c(F)cc2F)CC1`, the EC50 amounted to 0.7 µM.

The values above are taken from ChEMBL document CHEMBL4732073, “1-BENZYLSPIRO[PIPERIDINE-4,1'-PYRIDO[3,4-b]indole] 'co-potentiators' for minimal function CFTR mutants” (Eur J Med Chem, 2021).
